Measurements from ChEMBL document CHEMBL1154334, “Effect of the structure of adenosine mimic of bisubstrate-analog inhibitors on their activity towards basophilic protein kinases” (Bioorg Med Chem Lett, 2009).
Blank lines part the entries; values can stand above or below the molecule they belong to. Where a SMILES comes first, the peptide text is derived from it. [ ]: non-standard residue; d: D form. The star is where a group is joined. X1 = Nc1nccc(-c2ccc(C(=O)*)s2)n1; Ahx = NCCCCCC(=O)O

Columns and labels:
[1] = target: T1, RAC-gamma serine/threonine-protein kinase (Homo sapiens, UniProt Q9Y243); assay: Inhibition of PKBgamma in presence of 100 uM ATP
In short: (§1)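 Kinetic phosphorylation assays with PKA catalytic subunit (PKAc) or PKB catalytic subunit (PKBc) at fixed ATP. ATP Km values taken as 20 for PKAc and 100 for PKBc.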

[2] = target: T2, cAMP-dependent protein kinase catalytic subunit alpha (Homo sapiens, UniProt P17612); assay: Inhibition of PKACalpha in presence of 100 uM ATP; settings: read-out: IC50; in short: as §1
[3] = target: T3, Rho-associated protein kinase 2 (Homo sapiens, UniProt O75116); assay: Displacement of ARC583 from ROCK2
Target sequence in this assay (O75116 whole entry): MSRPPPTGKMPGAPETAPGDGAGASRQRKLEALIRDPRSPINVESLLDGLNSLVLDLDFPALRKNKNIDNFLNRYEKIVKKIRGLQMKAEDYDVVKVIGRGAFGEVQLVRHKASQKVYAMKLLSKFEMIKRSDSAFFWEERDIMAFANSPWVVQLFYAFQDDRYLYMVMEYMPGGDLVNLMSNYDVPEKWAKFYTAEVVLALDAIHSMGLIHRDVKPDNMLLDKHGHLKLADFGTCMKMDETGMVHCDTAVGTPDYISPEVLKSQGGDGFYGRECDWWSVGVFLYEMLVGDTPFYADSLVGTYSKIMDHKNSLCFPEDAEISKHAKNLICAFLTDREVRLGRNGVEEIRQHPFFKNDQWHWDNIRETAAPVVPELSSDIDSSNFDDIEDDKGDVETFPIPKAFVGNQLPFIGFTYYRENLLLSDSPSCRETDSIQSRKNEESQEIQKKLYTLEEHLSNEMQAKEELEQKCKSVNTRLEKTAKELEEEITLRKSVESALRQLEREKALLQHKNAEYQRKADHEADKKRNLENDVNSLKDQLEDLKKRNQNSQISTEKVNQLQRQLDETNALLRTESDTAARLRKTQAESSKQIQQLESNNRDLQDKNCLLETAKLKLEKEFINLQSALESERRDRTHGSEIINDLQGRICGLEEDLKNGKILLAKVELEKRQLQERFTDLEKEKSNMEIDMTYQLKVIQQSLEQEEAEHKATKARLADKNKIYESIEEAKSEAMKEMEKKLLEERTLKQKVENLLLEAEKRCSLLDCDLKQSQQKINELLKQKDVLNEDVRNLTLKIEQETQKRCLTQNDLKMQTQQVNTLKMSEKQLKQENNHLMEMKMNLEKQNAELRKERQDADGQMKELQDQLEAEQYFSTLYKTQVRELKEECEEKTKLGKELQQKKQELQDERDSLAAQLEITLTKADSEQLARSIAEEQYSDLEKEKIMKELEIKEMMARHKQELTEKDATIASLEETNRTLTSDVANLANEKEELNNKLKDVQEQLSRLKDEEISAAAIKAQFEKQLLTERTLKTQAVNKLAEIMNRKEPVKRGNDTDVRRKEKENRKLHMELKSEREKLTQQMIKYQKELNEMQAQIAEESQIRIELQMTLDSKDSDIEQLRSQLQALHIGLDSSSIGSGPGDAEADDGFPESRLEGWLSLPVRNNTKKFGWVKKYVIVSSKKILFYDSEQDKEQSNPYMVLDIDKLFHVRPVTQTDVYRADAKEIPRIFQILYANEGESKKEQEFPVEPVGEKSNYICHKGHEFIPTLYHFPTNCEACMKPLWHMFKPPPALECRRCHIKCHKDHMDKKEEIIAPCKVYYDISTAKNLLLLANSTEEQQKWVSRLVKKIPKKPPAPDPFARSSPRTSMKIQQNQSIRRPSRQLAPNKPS

[4] = target: Ribosomal protein S6 kinase alpha-1 (Homo sapiens) (UniProt Q15418); assay: Inhibition of RSK1 at 100 nM relative to control
In short: (§2)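 Kinase panel screen with inhibitor at 100 nM and ATP at about the Km of each kinase. Activity is given as percent inhibition relative to control incubations with the inhibitor omitted. Values are means of duplicate determinations, with the spread reported as the difference between duplicates.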

[5] = target: RAC-beta serine/threonine-protein kinase (Homo sapiens) (UniProt P31751); assay: Inhibition of PKBbeta at 100 nM relative to control; in short: as §2
[6] = target: T1, RAC-gamma serine/threonine-protein kinase; assay: Inhibition of PKBgamma at 100 nM relative to control; in short: as §2
[7] = target: Serine/threonine-protein kinase Sgk2 (Homo sapiens) (UniProt Q9HBY8); assay: Inhibition of SGK2 at 100 nM relative to control
In short: (§3)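 Kinase panel screen with the inhibitor at 100 nM and ATP at a concentration of about Km for each kinase. Activity was expressed as percent inhibition relative to control incubations that lacked inhibitor. Values are means of duplicate determinations, and the difference between the duplicates is also reported.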

[8] = target: Protein kinase C delta type (Homo sapiens) (UniProt Q05655); assay: Inhibition of PKCdelta at 100 nM relative to control; in short: as §2
[9] = target: Serine/threonine-protein kinase D3 (Homo sapiens) (UniProt O94806); assay: Inhibition of PKD3 at 100 nM relative to control; in short: as §2
[10] = target: Serine/threonine-protein kinase D1 (Homo sapiens) (UniProt Q15139); assay: Inhibition of PKCmu at 100 nM relative to control; in short: as §2
[11] = target: Protein kinase C theta type (Homo sapiens) (UniProt Q04759); assay: Inhibition of PKCtheta at 100 nM relative to control; in short: as §2
[12] = target: Serine/threonine-protein kinase Chk2 (Homo sapiens) (UniProt O96017); assay: Inhibition of CHK2 at 100 nM relative to control; in short: as §2
[13] = target: Cyclin-dependent kinase 2/cyclin A (Homo sapiens) (UniProt P24941+P20248+P78396); assay: Inhibition of CDK2/cyclin A at 100 nM relative to control; format: protein-complex assay; in short: as §2
[14] = target: cAMP-dependent protein kinase catalytic subunit PRKX (Homo sapiens) (UniProt P51817); assay: Inhibition of PRKX at 100 nM relative to control; in short: as §2
[15] = target: T3, Rho-associated protein kinase 2; assay: Inhibition of ROCK2 at 100 nM relative to control; in short: as §2
Target sequence in this assay (O75116 whole entry, looked up): as the sequence (O75116 whole entry) above

[16] = target: Calcium/calmodulin-dependent protein kinase type 1D (Homo sapiens) (UniProt Q8IU85); assay: Inhibition of CaMK 1delta at 100 nM relative to control; in short: as §2
[17] = target: Calcium/calmodulin-dependent protein kinase type II subunit alpha (Homo sapiens) (UniProt Q9UQM7); assay: Inhibition of CaMK2alpha at 100 nM relative to control; in short: as §2
[18] = target: Serine/threonine-protein kinase pim-1 (Homo sapiens) (UniProt P11309); assay: Inhibition of PIM1 at 100 nM relative to control; in short: as §2
[19] = target: Protein kinase C beta type (Homo sapiens) (UniProt P05771); assay: Inhibition of PKCbeta1 at 100 nM relative to control; in short: as §2
[20] = target: Proto-oncogene tyrosine-protein kinase Src (Homo sapiens) (UniProt P12931); assay: Inhibition of SRC at 100 nM relative to control; in short: as §3
[21] = target: 3-phosphoinositide-dependent protein kinase 1 (Homo sapiens) (UniProt O15530); assay: Inhibition of PDK1 at 100 nM relative to control
[22] = target: Glycogen synthase kinase-3 alpha (Homo sapiens) (UniProt P49840); assay: Inhibition of GSK3alpha at 100 nM relative to control; in short: as §2
[23] = Inhibition of PKG1 at 100 nM relative to control; in short: as §2
[24] = target: Ribosomal protein S6 kinase alpha-4 (Homo sapiens) (UniProt O75676); assay: Inhibition of MSK2 at 100 nM relative to control; in short: as §2
[25] = target: Serine/threonine-protein kinase Chk1 (Homo sapiens) (UniProt O14757); assay: Inhibition of CHK1 at 100 nM relative to control; in short: as §2
[26] = target: AMP-activated protein kinase (AMPK) alpha-1/beta-1/gamma-1 (Homo sapiens) (UniProt P54619+Q9Y478+Q13131); assay: Inhibition of AMPK alpha-1/beta-1/gamma-1 at 100 nM relative to control; format: protein-complex assay; in short: as §2
[27] = target: Protein kinase C beta type (Homo sapiens) (UniProt P05771); assay: Inhibition of PKCbeta2 at 100 nM relative to control; in short: as §2
[28] = target: Rho-associated protein kinase 1 (Homo sapiens) (UniProt Q13464); assay: Inhibition of ROCK1 at 100 nM relative to control; in short: as §2
[29] = target: Serine/threonine-protein kinase PAK 4 (Homo sapiens) (UniProt O96013); assay: Inhibition of PAK4 at 100 nM relative to control; in short: as §2
[30] = target: Serine/threonine-protein kinase PAK 3 (Homo sapiens) (UniProt O75914); assay: Inhibition of PAK3 at 100 nM relative to control; in short: as §2
[31] = target: Protein kinase C alpha type (Homo sapiens) (UniProt P17252); assay: Inhibition of PKCalpha at 100 nM relative to control; in short: as §2
[32] = target: Serine/threonine-protein kinase D2 (Homo sapiens) (UniProt Q9BZL6); assay: Inhibition of PKD2 at 100 nM relative to control; in short: as §2
[33] = target: Protein kinase C eta type (Homo sapiens) (UniProt P24723); assay: Inhibition of PKCeta at 100 nM relative to control; in short: as §2
[34] = target: Serine/threonine-protein kinase Sgk1 (Homo sapiens) (UniProt O00141); assay: Inhibition of SGK1 at 100 nM relative to control; in short: as §3
[35] = target: Ribosomal protein S6 kinase alpha-3 (Homo sapiens) (UniProt P51812); assay: Inhibition of RSK2 at 100 nM relative to control; in short: as §2
[36] = target: Serine/threonine-protein kinase PAK 6 (Homo sapiens) (UniProt Q9NQU5); assay: Inhibition of PAK6 at 100 nM relative to control; in short: as §2
[37] = target: Serine/threonine-protein kinase pim-2 (Homo sapiens) (UniProt Q9P1W9); assay: Inhibition of PIM2 at 100 nM relative to control; in short: as §2
[38] = target: Maternal embryonic leucine zipper kinase (Homo sapiens) (UniProt Q14680); assay: Inhibition of MELK at 100 nM relative to control; in short: as §2
[39] = target: Aurora kinase A (Homo sapiens) (UniProt O14965); assay: Inhibition of Aurora A at 100 nM relative to control; in short: as §2
[40] = target: RAC-alpha serine/threonine-protein kinase (Homo sapiens) (UniProt P31749); assay: Inhibition of PKBalpha at 100 nM relative to control; in short: as §2
[41] = target: Ribosomal protein S6 kinase alpha-5 (Homo sapiens) (UniProt O75582); assay: Inhibition of MSK1 at 100 nM relative to control; in short: as §2
[42] = target: T2, cAMP-dependent protein kinase catalytic subunit alpha; assay: Inhibition of PKA Calpha at 100 nM relative to control; in short: as §2
[43] = target: Protein kinase C iota type (Homo sapiens) (UniProt P41743); assay: Inhibition of PKCiota at 100 nM relative to control; in short: as §2
[44] = target: Death-associated protein kinase 3 (Homo sapiens) (UniProt O43293); assay: Inhibition of DAPK3 at 100 nM relative to control; in short: as §2
[45] = target: Protein kinase C epsilon type (Homo sapiens) (UniProt Q02156); assay: Inhibition of PKCepsilon at 100 nM relative to control; in short: as §2
[46] = target: Glycogen synthase kinase-3 beta (Homo sapiens) (UniProt P49841); assay: Inhibition of GSK3-beta at 100 nM relative to control; in short: as §2
[47] = target: Ribosomal protein S6 kinase beta-1 (Homo sapiens) (UniProt P23443); assay: Inhibition of p70S6 at 100 nM relative to control; in short: as §3
[48] = target: Calcium/calmodulin-dependent protein kinase type II subunit beta (Homo sapiens) (UniProt Q13554); assay: Inhibition of CaMK2beta at 100 nM relative to control; in short: as §2
[49] = target: cGMP-dependent protein kinase 2 (Homo sapiens) (UniProt Q13237); assay: Inhibition of PKG2 at 100 nM relative to control; in short: as §2
[50] = target: Protein kinase C gamma type (Homo sapiens) (UniProt P05129); assay: Inhibition of PKCgamma at 100 nM relative to control; in short: as §2
[51] = target: Ribosomal protein S6 kinase alpha-2 (Homo sapiens) (UniProt Q15349); assay: Inhibition of RSK3 at 100 nM relative to control; in short: as §3
[52] = target: Protein kinase C zeta type (Homo sapiens) (UniProt Q05513); assay: Inhibition of PKCzeta at 100 nM relative to control; in short: as §2

T1 sequence (Q9Y243 whole entry): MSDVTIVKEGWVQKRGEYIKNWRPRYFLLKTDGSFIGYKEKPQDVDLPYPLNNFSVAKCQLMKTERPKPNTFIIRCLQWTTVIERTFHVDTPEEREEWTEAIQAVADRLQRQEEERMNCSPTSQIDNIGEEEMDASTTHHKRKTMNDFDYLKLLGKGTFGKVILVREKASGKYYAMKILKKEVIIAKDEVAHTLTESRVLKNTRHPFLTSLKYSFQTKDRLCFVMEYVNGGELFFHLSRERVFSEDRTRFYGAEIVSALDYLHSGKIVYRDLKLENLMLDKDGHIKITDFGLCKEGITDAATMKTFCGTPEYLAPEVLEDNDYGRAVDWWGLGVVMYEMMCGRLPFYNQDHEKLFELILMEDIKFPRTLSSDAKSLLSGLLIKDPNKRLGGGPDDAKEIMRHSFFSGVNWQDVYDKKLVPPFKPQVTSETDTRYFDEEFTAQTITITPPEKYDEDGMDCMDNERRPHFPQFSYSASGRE
Sequence of Protein kinase C beta type (Homo sapiens) (P05771 2-671 limits assumed): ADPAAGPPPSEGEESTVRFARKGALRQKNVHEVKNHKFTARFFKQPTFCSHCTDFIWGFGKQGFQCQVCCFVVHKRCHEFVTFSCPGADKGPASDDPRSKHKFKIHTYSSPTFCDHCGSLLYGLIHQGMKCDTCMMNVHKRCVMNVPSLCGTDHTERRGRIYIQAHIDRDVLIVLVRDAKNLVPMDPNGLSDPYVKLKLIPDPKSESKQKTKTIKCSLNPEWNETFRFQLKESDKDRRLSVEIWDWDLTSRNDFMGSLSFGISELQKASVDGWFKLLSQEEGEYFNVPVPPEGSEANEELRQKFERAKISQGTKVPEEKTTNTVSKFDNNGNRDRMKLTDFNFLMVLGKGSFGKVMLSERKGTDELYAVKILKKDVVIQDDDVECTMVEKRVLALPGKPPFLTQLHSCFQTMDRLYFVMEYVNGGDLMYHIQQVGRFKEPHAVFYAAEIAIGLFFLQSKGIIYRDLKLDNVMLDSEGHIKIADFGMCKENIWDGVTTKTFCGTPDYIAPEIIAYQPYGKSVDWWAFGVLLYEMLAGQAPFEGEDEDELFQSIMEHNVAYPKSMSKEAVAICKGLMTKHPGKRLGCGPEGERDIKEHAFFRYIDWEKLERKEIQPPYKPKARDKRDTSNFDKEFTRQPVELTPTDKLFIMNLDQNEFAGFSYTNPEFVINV
Sequence of Ribosomal protein S6 kinase alpha-2 (Homo sapiens) (Q15349 whole entry): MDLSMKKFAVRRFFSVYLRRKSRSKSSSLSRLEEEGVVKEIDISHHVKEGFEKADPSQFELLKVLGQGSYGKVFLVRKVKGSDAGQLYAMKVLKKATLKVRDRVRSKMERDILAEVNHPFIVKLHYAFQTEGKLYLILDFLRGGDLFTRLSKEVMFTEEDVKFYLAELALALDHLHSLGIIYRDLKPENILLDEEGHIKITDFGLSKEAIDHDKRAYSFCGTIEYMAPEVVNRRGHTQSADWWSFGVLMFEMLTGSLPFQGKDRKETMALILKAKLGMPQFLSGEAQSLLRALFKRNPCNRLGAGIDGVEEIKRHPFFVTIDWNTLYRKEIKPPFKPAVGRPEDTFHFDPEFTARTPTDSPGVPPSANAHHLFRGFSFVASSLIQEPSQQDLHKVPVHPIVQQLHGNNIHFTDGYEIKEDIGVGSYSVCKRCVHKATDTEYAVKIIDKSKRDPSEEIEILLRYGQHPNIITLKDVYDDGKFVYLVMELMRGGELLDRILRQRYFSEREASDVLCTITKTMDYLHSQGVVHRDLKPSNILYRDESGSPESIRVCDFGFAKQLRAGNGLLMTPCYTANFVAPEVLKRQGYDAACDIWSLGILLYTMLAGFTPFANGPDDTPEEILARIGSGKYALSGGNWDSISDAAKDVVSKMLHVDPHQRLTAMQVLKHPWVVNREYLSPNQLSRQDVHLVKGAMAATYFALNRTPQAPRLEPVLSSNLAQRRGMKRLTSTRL
Sequence of Proto-oncogene tyrosine-protein kinase Src (Homo sapiens) (P12931 2-536 limits assumed): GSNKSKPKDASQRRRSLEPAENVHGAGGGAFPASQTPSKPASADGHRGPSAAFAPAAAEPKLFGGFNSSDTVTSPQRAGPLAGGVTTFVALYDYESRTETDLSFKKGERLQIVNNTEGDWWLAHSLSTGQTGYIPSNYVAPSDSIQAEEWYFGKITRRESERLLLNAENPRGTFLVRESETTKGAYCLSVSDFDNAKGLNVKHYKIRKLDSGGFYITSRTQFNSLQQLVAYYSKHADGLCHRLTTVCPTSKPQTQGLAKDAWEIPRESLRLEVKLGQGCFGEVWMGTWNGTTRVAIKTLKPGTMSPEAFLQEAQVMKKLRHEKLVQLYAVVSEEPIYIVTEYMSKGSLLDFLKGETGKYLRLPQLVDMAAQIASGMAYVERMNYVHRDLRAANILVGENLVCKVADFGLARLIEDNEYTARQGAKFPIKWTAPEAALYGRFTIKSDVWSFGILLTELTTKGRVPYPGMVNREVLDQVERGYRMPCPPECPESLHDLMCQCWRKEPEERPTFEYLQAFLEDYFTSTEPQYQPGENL
Sequence of Serine/threonine-protein kinase pim-1 (Homo sapiens) (P11309 whole entry, looked up): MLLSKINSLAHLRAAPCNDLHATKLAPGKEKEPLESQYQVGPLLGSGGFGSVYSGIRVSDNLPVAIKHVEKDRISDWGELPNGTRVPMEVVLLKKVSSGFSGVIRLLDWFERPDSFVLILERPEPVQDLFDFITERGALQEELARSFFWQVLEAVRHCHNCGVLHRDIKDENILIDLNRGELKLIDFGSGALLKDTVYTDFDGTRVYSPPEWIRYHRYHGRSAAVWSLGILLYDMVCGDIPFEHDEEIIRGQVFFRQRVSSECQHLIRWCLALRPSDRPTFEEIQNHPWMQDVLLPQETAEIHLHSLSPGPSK
Sequence of Serine/threonine-protein kinase PAK 3 (Homo sapiens) (O75914 whole entry, looked up): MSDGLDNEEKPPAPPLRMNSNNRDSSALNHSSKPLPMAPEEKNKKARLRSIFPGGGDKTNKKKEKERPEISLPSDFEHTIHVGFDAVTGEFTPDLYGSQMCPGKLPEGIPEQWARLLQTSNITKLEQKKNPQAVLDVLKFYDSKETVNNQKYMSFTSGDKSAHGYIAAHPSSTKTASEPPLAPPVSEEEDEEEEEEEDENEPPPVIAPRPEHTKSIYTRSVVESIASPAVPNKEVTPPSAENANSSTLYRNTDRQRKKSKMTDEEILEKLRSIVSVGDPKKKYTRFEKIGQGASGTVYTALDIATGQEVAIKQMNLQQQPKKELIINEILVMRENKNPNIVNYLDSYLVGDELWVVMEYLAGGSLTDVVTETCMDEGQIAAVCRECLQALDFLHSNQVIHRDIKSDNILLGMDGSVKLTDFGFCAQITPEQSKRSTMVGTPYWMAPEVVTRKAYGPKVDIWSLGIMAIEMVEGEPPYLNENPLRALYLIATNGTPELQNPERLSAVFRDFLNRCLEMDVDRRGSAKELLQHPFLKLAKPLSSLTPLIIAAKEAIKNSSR
Sequence of Serine/threonine-protein kinase pim-2 (Homo sapiens) (Q9P1W9 whole entry, looked up): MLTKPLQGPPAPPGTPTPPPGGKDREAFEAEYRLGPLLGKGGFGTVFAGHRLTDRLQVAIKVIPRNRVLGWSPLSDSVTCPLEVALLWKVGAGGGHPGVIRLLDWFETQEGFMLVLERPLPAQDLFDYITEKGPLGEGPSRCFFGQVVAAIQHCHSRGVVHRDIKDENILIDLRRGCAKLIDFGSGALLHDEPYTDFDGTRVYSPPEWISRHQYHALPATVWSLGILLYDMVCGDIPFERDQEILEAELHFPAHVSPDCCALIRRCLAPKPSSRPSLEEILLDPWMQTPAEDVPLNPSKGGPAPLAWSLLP

SMILES: NCCCC[C@@H](NC(=O)CCCCCNC(=O)[C@H]1O[C@@H](n2cnc3c(N)ncnc32)[C@H](O)[C@@H]1O)C(=O)NCCCCCC(=O)N[C@H](CCCN=C(N)N)C(=O)N[C@H](CCCN=C(N)N)C(N)=O
Kd [3]: < 0.003 µM

SMILES: NCCCC[C@@H](NC(=O)CCCCCNC(=O)c1ccc(-c2ccnc(N)n2)s1)C(=O)NCCCCCC(=O)N[C@H](CCCN=C(N)N)C(=O)N[C@H](CCCN=C(N)N)C(=O)N[C@H](CCCN=C(N)N)C(=O)N[C@H](CCCN=C(N)N)C(=O)N[C@H](CCCN=C(N)N)C(=O)N[C@H](CCCN=C(N)N)C(N)=O ({X1-Ahx}-[dK][Ahx][dR][dR][dR][dR][dR][dR]-NH2)
IC50 [1]: 0.012 µM

SMILES: N=C(N)NCCC[C@@H](NC(=O)[C@@H](CCCNC(=N)N)NC(=O)[C@@H](CCCNC(=N)N)NC(=O)[C@@H](CCCNC(=N)N)NC(=O)[C@@H](CCCNC(=N)N)NC(=O)[C@@H](CCCNC(=N)N)NC(=O)CCCCCNC(=O)[C@@H](CCCCN)NC(=O)CCCCCNC(=O)c1ccc(-c2ccnc(N)n2)s1)C(N)=O ({X1-Ahx}-[dK][Ahx][dR][dR][dR][dR][dR][dR]-NH2)
inhibition [4]: 97%
inhibition [5]: 80%
inhibition [6]: 100%
inhibition [7]: 91%
inhibition [8]: 97%
inhibition [9]: 90%
inhibition [10]: 93%
inhibition [11]: 91%
inhibition [12]: 33%
inhibition [13]: 6%
inhibition [14]: 106%
inhibition [15]: 106%
inhibition [16]: 25%
inhibition [17]: 10%
inhibition [18]: 97%
inhibition [19]: 100%
inhibition [20]: 26%
inhibition [21]: 65%
inhibition [22]: 8%
inhibition [23]: 105%
inhibition [24]: 112%
inhibition [25]: 82%
inhibition [26]: 41%
inhibition [27]: 104%
inhibition [28]: 106%
inhibition [29]: 21%
inhibition [30]: 69%
inhibition [31]: 92%
inhibition [32]: 79%
inhibition [33]: 106%
inhibition [34]: 97%
inhibition [35]: 103%
inhibition [36]: 70%
inhibition [37]: 95%
inhibition [38]: 83%
inhibition [39]: 46%
inhibition [40]: 97%
inhibition [41]: 112%
inhibition [42]: 104%
inhibition [43]: 24%
inhibition [44]: 44%
inhibition [45]: 103%
inhibition [46]: 4%
inhibition [47]: 99%
inhibition [48]: 22%
inhibition [49]: 78%
inhibition [50]: 108%
inhibition [51]: 97%
inhibition [52]: 38%

Results, then the molecule that gave them:

IC50 [1]: 360 µM
IC50 [2]: 183 µM
Kd [3]: 8 µM
SMILES: NCCCC[C@@H](NC(=O)CCCCCNC(=O)c1ccccc1)C(=O)NCCCCCC(=O)N[C@H](CCCN=C(N)N)C(=O)N[C@H](CCCN=C(N)N)C(N)=O

IC50 [1]: 28 µM
IC50 [2]: 23 µM
Kd [3]: 0.177 µM
SMILES: NCCCC[C@@H](NC(=O)CCCCCNC(=O)c1ccc(C(N)=O)cc1)C(=O)NCCCCCC(=O)N[C@H](CCCN=C(N)N)C(=O)N[C@H](CCCN=C(N)N)C(N)=O

IC50 [1]: 900 µM
IC50 [2]: 240 µM
Kd [3]: 6.1 µM
SMILES: N=C(N)NCCC[C@@H](NC(=O)[C@@H](CCCNC(=N)N)NC(=O)CCCCCNC(=O)[C@@H](CCCCN)NC(=O)CCCCCNC(=O)Nc1ccc(C(N)=O)cc1)C(N)=O
